Experimental data from ChEMBL document CHEMBL1123318, “(S)-3-[(benzyloxy)methyl]morpholine hydrochloride: a nonstimulant appetite suppressant without conventional neurotransmitter releasing properties” (J Med Chem, 1986).
pIC50: −log10 of the molar value.

How the values were obtained:
Canis familiaris [1] = species on record: Canis familiaris; experiment: Compound was evaluated for oral ED50 for appetite suppression in dogs.; assay type: functional; settings: Canis lupus familiaris
Procedure, shortened: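 ED50 for the 1-h food intake effect: five pairs of trained beagle dogs were randomly allocated to oral 5, 10, 15 or 20 mg/kg or to an undosed placebo pair. Treatments ran on successive days in a Latin Square design, and food was weighed 1 h into the feeding period.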

Canis familiaris [2] = experiment: Compound was evaluated for mean reduction in food in take in dogs at 2 hour after dosing; assay type: functional, Canis lupus familiaris
Procedure, shortened: (§1)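 Mature beagle dogs were trained to a daily 4-h feeding period with free access to meat. Groups of three received oral drug in soft gelatin capsules 1 h before feeding, and controls received empty capsules. All dogs got placebo on days 1–2, then drug or placebo on days 3–5. Leftover food was weighed at 1 and 2 h. Per-dog % change was taken against the days 1–2 mean, then averaged over days 3–5 and per group.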

Canis familiaris [3] = experiment: Compound was evaluated for mean reduction in food intake in dogs at 1 hour after dosing; assay type: functional, Canis lupus familiaris; procedure, shortened: as §1
Canis familiaris [4] = experiment: Compound was evaluated for mean reduction in food intake in dogs at a dose 15 mg/kg at 2 hour after dosing for the first 3 days; assay type: functional, Canis lupus familiaris
Procedure, shortened: (§2)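 Chronic regime: three beagle dogs on a daily 4-h meat feeding period were given a daily oral dose for 3 weeks. Food intake was measured 2 h after dosing. The mean % reduction versus control intake was compared between the first 3 and the last 3 days of the test.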

Canis familiaris [5] = experiment: Compound was evaluated for mean reduction in food intake in dogs at a dose 15 mg/kg at 2 hour after dosing for the last 3 days; assay type: functional, Canis lupus familiaris; procedure, shortened: as §2
Rattus norvegicus [6] = species on record: Rattus norvegicus; experiment: Compound was found to have no effect on the release or uptake of dopamine at in rat brain synaptosomes; Inactive; assay type: functional
Rattus norvegicus [7] = species on record: Rattus norvegicus; experiment: Compound was found to have no effect on the release or uptake of noradrenaline at in rat brain synaptosomes; Inactive; assay type: functional
Rattus norvegicus [8] = species on record: Rattus norvegicus; experiment: Compound was found to have no effect on the release or uptake of serotonin at in rat brain synaptosomes; Inactive; assay type: functional
Canis familiaris [9] = experiment: Compound was evaluated for mean increase in food intake in dogs at 1 hour after oral administration at a dose 10 mg/kg; assay type: functional, Canis lupus familiaris; procedure, shortened: as §1
Canis familiaris [10] = experiment: Compound was evaluated for mean increase in food intake in dogs after oral administration at a dose 3 mg/kg; assay type: functional, Canis lupus familiaris
Canis familiaris [11] = experiment: Compound was evaluated for mean reduction in food intake in three dogs at a dose 3 mg/kg orally for 3 weeks at 2 hour after dosing for the first 3 days; assay type: functional, Canis lupus familiaris; settings: route oral; procedure, shortened: as §2

SMILES	ED50 (Canis familiaris [1]) [mg/kg]	Reduction (Canis familiaris [2]) [%]	Reduction (Canis familiaris [3]) [%]	Reduction (Canis familiaris [4]) [%]	Reduction (Canis familiaris [5]) [%]	pIC50 (Rattus norvegicus [6])	pIC50 (Rattus norvegicus [7])	pIC50 (Rattus norvegicus [8])	Increase (Canis familiaris [9]) [%]	Increase (Canis familiaris [10]) [%]	Reduction (Canis familiaris [11]) [%]
Cl.c1ccc(COC[C@H]2COCCN2)cc1	12	47	51	53	56	< 5.00	< 5.00	< 5.00			
Cl.c1ccc(COC[C@@H]2COCCN2)cc1									13		
CCN(CC)C(C)C(=O)c1ccccc1.Cl (configuration not stated) [DIETHYLPROPION HYDROCHLORIDE]	2									5	86
